# High-throughput results deposited in PubChem BioAssay by The Scripps Research Institute Molecular Screening Center.
# CHO parental Ca: counter-screen: ATP calcium response change in parental CHO cells; parental CHO-K1, ATP-induced calcium, Fluo-8 fluorescence; inhibition, % at 5.6 µM; hit rate 0.63% among 330,000;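 active means inhibition above that plate's mean sample inhibition plus 3 SD, cut at about 26% in these data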
#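 material = parental CHO cells | also added = ATP as calcium-mobilizing challenge | dosing = single point at 5.6 µM | detection = intracellular calcium via Fluo-8 no-wash fluorescent dye | read-out = % inhibition | benchmarks = low control ATP plus DMSO, high control DMSO only | repeats = one well per compound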
# OX1R antag-1: human HCRTR1 antagonism. hit rate 0.43% among 330,000. O43613. CHO/OX1R cells, Fluo-8 calcium fluorescence, orexin A. inhibition, % at 5 µM. AID 434989;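 active means inhibition above its plate's threshold, mean inhibition of all tested compounds on the plate plus 3 SD, cut at about 37% in these data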
# TAAR1 antagonist: human TAAR1 antagonism | hit rate 1.5% among 360,000 | AID 624466 | CHO RD-HGA16 TAAR1, Fluo-8 calcium fluorescence, antagonist | inhibition, % at 3 µM | Q96RJ0;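 active means inhibition above a per-plate cutoff, the mean inhibition of test compounds on that plate plus 3 SD, cut at about 49% in these data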
# Target sequence (Q96RJ0 whole entry, looked up): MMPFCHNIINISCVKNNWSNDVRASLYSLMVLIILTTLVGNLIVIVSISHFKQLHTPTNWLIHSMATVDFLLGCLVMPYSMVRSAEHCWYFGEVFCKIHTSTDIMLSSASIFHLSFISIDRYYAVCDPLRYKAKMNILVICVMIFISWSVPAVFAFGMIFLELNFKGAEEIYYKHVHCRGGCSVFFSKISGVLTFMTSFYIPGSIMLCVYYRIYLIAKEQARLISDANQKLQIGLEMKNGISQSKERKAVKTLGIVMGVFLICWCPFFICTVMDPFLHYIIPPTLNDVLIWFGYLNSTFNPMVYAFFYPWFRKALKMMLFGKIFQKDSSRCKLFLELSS
#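 Assay system: CHO-derived RD-HGA16 cells stably expressing human TAAR1 plus Gα16. Timing: 140 s kinetic read after compound, 140 s after agonist. Technique: kinetic Fluo-8 calcium fluorescence measurement. Measure: % inhibition of agonist calcium response.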
# TAAR1 agonist: human TAAR1 agonism; Q96RJ0; CHO RD-HGA16 TAAR1, Fluo-8 calcium fluorescence; vehicle wells 0%, saturating PEA agonist 100%; activation, % at 3 µM; hit rate 0.99% among 360,000; AID 624467;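 active means activation above the mean activation of all test compounds in the run plus 3 SD, cut at about 38% in these data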
#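 Assay system: CHO-derived RD-HGA16 cells with stable Gα16 and human TAAR1; timing: 17-24 h seeding, 75 min 37 °C dye, 30 min RT; read-out: % activation from peak over basal fluorescence ratio, DMSO-to-PEA scaled; measured by: kinetic Fluo-8 calcium fluorescence; benchmarks: low control DMSO, high control PEA (EC100); doses: 3 µM single concentration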
# OX1R antag-2: antagonists of human orexin 1 receptor (OX1R); OX1R-expressing cells, FRET antagonist read-out; inhibition, % at 6.6 µM; hit rate 1.8% among 330,000; in the data active means inhibition mostly above about 38%, no sharp cut-off; inactive means mostly below about 40%
# OX1R Fluo8 conf: confirmation of human orexin 1 receptor antagonists; shares compounds with OX1R antag-1; CHO/OX1R cells, orexin A calcium Fluo-8 fluorescence; inhibition, % at 5 µM; hit rate 38% among 1,100; AID 492963; in the data active means inhibition above about 29%
# CHO Ca counter: counter-screen: parental CHO calcium response change, triplicate; shares compounds with OX1R antag-1; parental CHO-K1, ATP-induced calcium, Fluo-8 fluorescence; inhibition, % at 5.6 µM; hit rate 9.3% among 1,100;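 active means inhibition above a per-plate limit, the mean inhibition of that plate's test compounds plus 3 SD, cut at about 25% in these data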
# OX1R HTRF confirm: OX1R (human) antagonism, HTRF confirmed. shares compounds with OX1R antag-2. OX1R-expressing cells, HTRF antagonist assay. inhibition, % at 6.6 µM. hit rate 49% among 1,800. AID 492964; in the data active means inhibition above about 55%;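 further: CHO cells expressing OX1R stimulated with orexin A at about EC80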
# CHO-K1 HTRF: counter-screen for OX1R antagonists: effect in parental CHO-K1 cells; inhibition, % at 6.6 µM; shares compounds with OX1R antag-2; HTRF counterscreen; AID 493232; hit rate 48% among 1,800; in the data active means inhibition above about 17%
# Hits are given with their value; - = inactive; . = not tested or not shown. Hits are enriched below; roughly 3.9% of the tested compounds scored in any of these assays.
SMILES,CHO parental Ca,OX1R antag-1,TAAR1 antagonist,TAAR1 agonist,OX1R antag-2,OX1R Fluo8 conf,CHO Ca counter,OX1R HTRF confirm,CHO-K1 HTRF
Cc1cc(CNC(=O)COc2cc(F)ccc2[N+](=O)[O-])c2ccccc2n1,-,-,-,-,105,-,-,-,-
Cc1occc1-c1nnc(SCC(=O)NCCc2ccccc2)o1,-,-,-,-,-,.,.,.,.
O=C(c1ccc2ccccc2c1)C1CCCN(S(=O)(=O)c2cccnc2)C1 (stereo not given),-,-,-,-,-,-,-,.,.
CCN(CC)CCCNC1=C(Cl)C(=O)c2ccccc2C1=O,-,-,-,-,86,.,.,88,113
O=S(=O)(Cc1ccccc1)NCc1cccnc1,-,-,-,-,-,.,.,.,.
COC(=O)C[C@@H]1CC[C@@H](NS(=O)(=O)c2ccc(OC)cc2)[C@@H](CO)O1,.,.,-,-,.,.,.,.,.
COC(=O)C1=C(C)N(Cc2ccccc2C(F)(F)F)C(=NCc2ccccc2C(F)(F)F)NC1c1ccc(C(F)(F)F)cc1 (stereo not given),.,.,-,-,.,.,.,.,.
CCC(=O)Nc1cc(NC(=O)CSc2ncc(-c3ccc(F)cc3)n2Cc2ccco2)ccc1C,-,50,-,-,84,36,-,63,-
Cc1cc(F)ccc1C(O)c1ncc(-c2cccc3ccccc23)[nH]1 (stereo not given),.,.,-,-,.,.,.,.,.
CNc1oc(-c2cccc3ccccc23)nc1C#N,-,92,-,-,90,68,-,94,-
Cc1cc(C(=O)COC(=O)c2ccc(O)cc2O)c(C)n1-c1ccccc1,-,-,-,-,-,-,-,.,.
COc1ccccc1C(=O)Nc1sc2c(c1C(N)=O)CCCC2,-,-,-,-,79,.,.,69,-
Nc1nc2n(n1)C(c1ccc(F)cc1)CC(c1ccc(F)cc1)N2 (stereo not given),-,-,-,-,-,.,.,.,.
CCN(C(=O)CO/N=C/c1ccc(OC)cc1OC)c1c(N)n(Cc2ccccc2)c(=O)[nH]c1=O,-,69,-,-,92,67,-,93,-
CCN(CC)c1ccc2cc(-c3nc4ccccc4n3C)c(=O)oc2c1,-,95,55,-,83,84,-,89,-
CCCn1c(/C=C/c2cc[n+](C)cc2)nc2ccccc21,-,-,-,-,78,.,.,-,47
Cc1cc(C)n(CCNC(=O)[C@H]2O[C@@H](n3ccc(=O)[nH]c3=O)[C@H](O)[C@@H]2O)n1,.,.,-,-,.,.,.,.,.
Cc1cc(C)n2[nH]c(=O)c(N=Nc3ccc(S(N)(=O)=O)cc3)c2n1,-,-,-,-,88,.,.,57,85
O=C(NCCCn1ccnc1)c1cc([N+](=O)[O-])cc([N+](=O)[O-])c1,-,-,-,-,105,.,.,58,87
CC1(C)CC(=O)C=C(c2ccccc2F)C1=O,.,.,-,-,.,.,.,.,.
Cc1ccc(N=C2NC(=O)/C(=C/c3cccn3C)S2)cc1C,-,57,-,-,79,62,-,87,-
CC(NC(=O)c1ccc([N+](=O)[O-])cc1[N+](=O)[O-])c1ccc(-c2ccccc2)cc1 (stereo not given),-,-,-,-,-,.,.,.,.
C=CCn1c(SCC(=O)Nc2sccc2C(N)=O)nc2sc(C)c(C)c2c1=O,-,-,-,-,-,-,-,.,.
CCOc1cc(/C=N\NC(=O)c2ccc(C)nc2)cc([N+](=O)[O-])c1O,-,-,-,-,-,.,.,.,.
CSc1cc(C)c(OCC(=O)Nc2ccc(NC(C)=O)cc2)c(C)c1,-,-,-,-,-,-,-,.,.
SMILES,CHO parental Ca,OX1R antag-1,TAAR1 antagonist,TAAR1 agonist,OX1R antag-2,OX1R Fluo8 conf,CHO Ca counter,OX1R HTRF confirm,CHO-K1 HTRF
CCn1c2ccccc2c2cc(NC(=O)CSc3nnc(-c4cccc(OC)c4)n3N)ccc21,-,47,-,-,93,47,-,91,-
CCOc1ccc(OCc2ccc(C(=O)NC(C)(C)C)o2)cc1,.,.,-,-,.,.,.,.,.
COc1cc(/C=N/NC(=O)C2(O)c3ccccc3-c3ccccc32)ccc1O,-,-,-,-,-,.,.,.,.
COCC(=O)OCC(=O)Nc1ccc(Cl)cc1[N+](=O)[O-],-,-,-,-,99,.,.,-,50
CCOC(=O)c1ccc(N=C2SC(C(=O)Nc3ccc(C(=O)O)cc3)CC(=O)N2Cc2cccs2)cc1 (stereo not given),-,-,-,-,-,-,-,.,.
O=C(NCCN1CCC(n2c(=O)[nH]c3cc(Cl)ccc32)CC1)c1ccc(F)cc1,.,.,-,-,.,.,.,.,.
Cc1occc1-c1nnc(SCC(=O)NCCc2ccccc2)n1C(C)c1ccccc1 (stereo not given),-,64,-,-,83,30,-,77,-
COc1ccc(/C=C/c2nc(-c3ccccc3O)n[nH]2)cc1OC,-,72,-,-,103,67,-,92,-
Cc1nc2c(C(=O)Nc3ccc(N4CCCC(O)C4)cc3)snc2c(=O)[nH]1 (stereo not given),-,-,-,-,94.8,.,.,-,58.7
CNC(=O)C1CC(=O)N(Cc2ccc3c(c2)OCO3)C(=Nc2ccc(OC)cc2)S1 (stereo not given),-,-,-,-,-,.,.,.,.
Cc1ccc(O)c(C2=Nc3ccccc3N=C(c3cccc([N+](=O)[O-])c3)C2)c1,-,-,-,-,-,.,.,.,.
COc1cccc(CN(Cc2ccco2)S(=O)(=O)c2ccc(S(=O)(=O)NCc3ccccc3)cc2)c1OC,-,70,-,-,60,40,-,84,-
Nc1ccc(-c2nc3ccc(-c4nc5ccccc5o4)cc3[nH]2)cc1,-,-,-,-,-,-,-,.,.
Cc1c(NC(=O)CN2C(=O)C(=O)c3ccccc32)c(=O)n(-c2ccccc2)n1C,-,-,-,-,80,.,.,-,51
O=C(Nc1cccc(S(=O)(=O)Nc2ccc(SC(F)F)cc2)c1)C1CCC1,-,-,-,-,-,-,-,.,.
O=C(NC1CCCCC1)c1sc(=S)n2c1[nH]c(=O)c1ccccc12,-,-,-,-,82,.,.,56,-
O=C(O)CCn1c(SCCOc2ccccc2)nc2ccccc21,-,58,-,-,87,32,-,75,-
COc1ccc(-c2cc(C(F)F)n3ncc(C(=O)n4ccnc4C)c3n2)cc1,-,-,-,-,108,.,.,-,29
CCN(CC)C(=O)c1ncn2c1C(=O)NC[C@@H]2C,.,.,-,-,.,.,.,.,.
CCOC(=O)c1[nH]c2ccccc2c1NC(=O)c1ccc(Br)o1,-,101,-,-,99,34,-,90,-
NC(CCc1ccccc1)c1csc(NC(=O)NCC2CCCCC2)n1 (stereo not given),.,.,-,-,.,.,.,.,.
